System: CarE (carboxylesterase, EC3.1.1.1), final purified
Test: esterase activity, Fast Blue B, Lineweaver-Burk
Format: biochemical, Dendrolimus superans
Conditions: read-out: K m (mol/liter); 35°C; kcat unit printed as s
In short: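 Carboxylesterase from sixth-instar larval tissue homogenate, purified at 4°C by ammonium sulfate precipitation, Sephadex G-25, DEAE-52 and hydroxyapatite chromatography. Enzyme incubated 10 min at 35°C with α- or β-naphthyl acetate at five concentrations (0.1875–3.0 × 10^-4 mol/liter). Stopped with SDS/Fast Blue B; read at 600 nm. Km and Vmax from Lineweaver–Burk plots. Kcat from SDS-PAGE molecular weight and Vmax.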

Km: 0.000162 mol/L
Compound: CC(=O)Oc1ccc2ccccc2c1 [β-NA]

Reference: publication PMC5634022 (Journal of Insect Science, 2014)
